In ChEMBL document CHEMBL1139031, “Synthesis and insecticidal activity of fluorinated 2-(2,6-dichloro-4-trifluoromethylphenyl)-2,4,5,6-tetrahydrocyclopentapyrazoles” (Bioorg Med Chem Lett, 2006):

What was measured:
GABA receptor subunit = target: T1, GABA receptor subunit (Musca domestica, UniProt Q75NA5); experiment: Displacement of [3H]EBOB from housefly neuronal membrane GABA receptor
T1 sequence (Q75NA5 whole entry): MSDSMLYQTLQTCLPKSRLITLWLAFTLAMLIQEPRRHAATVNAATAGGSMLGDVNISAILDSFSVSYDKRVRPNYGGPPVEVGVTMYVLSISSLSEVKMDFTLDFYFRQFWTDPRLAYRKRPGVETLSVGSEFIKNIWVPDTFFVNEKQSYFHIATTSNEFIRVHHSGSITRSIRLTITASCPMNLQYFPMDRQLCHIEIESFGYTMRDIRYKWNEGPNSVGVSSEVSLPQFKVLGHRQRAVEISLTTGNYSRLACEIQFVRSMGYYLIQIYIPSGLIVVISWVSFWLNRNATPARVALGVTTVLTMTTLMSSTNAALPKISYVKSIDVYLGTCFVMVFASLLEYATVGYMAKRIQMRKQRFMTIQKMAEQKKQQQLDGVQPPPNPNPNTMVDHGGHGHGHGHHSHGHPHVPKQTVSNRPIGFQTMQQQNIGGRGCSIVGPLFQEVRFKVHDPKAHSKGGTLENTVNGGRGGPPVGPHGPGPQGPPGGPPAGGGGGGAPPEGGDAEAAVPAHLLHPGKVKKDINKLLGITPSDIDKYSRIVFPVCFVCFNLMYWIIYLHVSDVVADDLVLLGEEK
How it was run: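 Housefly neuronal membranes (0.5–1.0 mg/mL in added buffer) with 5.2 nM [3H]EBOB in ice-cold 10 mM phosphate, 300 mM NaCl, pH 7.5; DMSO compound solutions. Incubated 45 min at 24 °C, then filtered on polyethylenimine-soaked glass fiber; bound radioactivity counted. Membrane-free wells served as controls. Actives were retested at 24–48 final concentrations, and IC50 was taken at 50% of maximal inhibition.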

[1] = Selectivity for housefly GABA receptor over mouse GABA receptor
Ctenocephalides felis [2] = experiment: Insecticidal activity against cyclodiene resistant allele-homozygous serine S/S flea by contact assay; assay type: functional
How it was run: (§1)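 Contact vial assay with cat fleas of the cyclodiene-resistant homozygous serine (CO) or sensitive homozygous alanine (ARC) strain. Compound in DMSO was dried onto a glass-fiber disk for 24–48 h, and a DMSO-only disk was the control. Twenty newly emerged fleas, sedated at 0–4 °C, were sealed in each vial and held in the dark. Dead fleas were counted after 24 h, and percentage mortality was calculated.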

Ctenocephalides felis [3] = experiment: Insecticidal activity against ARC sensitive homozygous alanine A/A flea at 100 mM by contact assay; assay type: functional; how it was run: as §1
[4] = target: GABA-A receptor; anion channel; experiment: Binding affinity to mouse brain GABA receptor
How it was run: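 Displacement of [3H]EBOB (5.2 nM, 38 Ci/mmol) from neuronal membranes (0.5–1.0 mg/mL), housefly or mouse brain, in ice-cold 10 mM phosphate, 300 mM NaCl, pH 7.5. Compound added from DMSO. Membrane-free wells served as controls. Incubated 45 min at 24 °C, then filtered on polyethylenimine-soaked glass fiber and bound radioactivity counted. IC50 (50% of maximal inhibition) taken from 24–48 concentrations.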

Musca domestica [5] = experiment: Insecticidal activity against housefly by contact assay; assay type: functional; set-up: concentration or dose not given beside the values
How it was run: (§2)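 Newly emerged houseflies were CO2-sedated and fed 10% sucrose for 2–4 h. Compound in DMSO with isopropanol was rolled to coat glass tubes and air-dried for 24–48 h, with a DMSO-only control. Twenty flies, sedated by refrigeration at 0–4 °C, were placed in each tube. Healthy, moribund and dead flies were counted after 24 h.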

Mus musculus [6] = organism: Mus musculus; experiment: (§3) Half life in mouse liver microsome; assay type: ADME; conditions: microsomes
[7] = (§4) Half life in dog liver microsome; assay type: ADME, Canis lupus familiaris; conditions: liver microsomes
Mus musculus [8] = organism: Mus musculus; experiment: Clearance in mouse; assay type: ADME, organism-based; conditions: in vitro
Canis familiaris [9] = organism: Canis familiaris; experiment: Clearance in dog; assay type: ADME, organism-based, Canis lupus familiaris; conditions: in vitro
Musca domestica [10] = experiment: Insecticidal activity against housefly at 100 mM by contact assay; assay type: functional; conditions: for LC50: Musca domestica, read-out: LD50 (the source's name); how it was run: as §2
[11] = as §3; assay type: ADME; conditions: liver microsomes
Canis familiaris [12] = organism: Canis familiaris; experiment: as §4; assay type: ADME, Canis lupus familiaris; conditions: microsomes
Ctenocephalides felis [13] = experiment: Insecticidal activity against heterozygous S/A flea by contact assay; assay type: functional
Ctenocephalides felis [14] = experiment: Insecticidal activity against cyclodiene resistant allele-homozygous serine S/S flea at 100 mM by contact assay; assay type: functional; how it was run: as §1
[15] = read-out: LD50 (the source's name)

Structure (SMILES): FC(F)(F)c1cc(Cl)c(-n2cc3c(n2)CC(F)(F)C3(F)F)c(Cl)c1
- IC50 (GABA receptor subunit): < 0.1 µM
- selectivity ratio [1]: > 0.5
- LC50 (Ctenocephalides felis [2]; [15]): < 500 µM
- Activity (Ctenocephalides felis [3]): 100%
- IC50 [4]: 0.05 µM

Structure (SMILES): CC1(O)c2cn(-c3c(Cl)cc(C(F)(F)F)cc3Cl)nc2CC1(F)F (stereo unspecified)
- selectivity ratio [1]: 23
- Activity (Musca domestica [5]): 72%
- LC50 (Ctenocephalides felis [2]; [15]): 10000 µM
- Activity (Ctenocephalides felis [3]): 100%
- T1/2 (Mus musculus [6]): Stable
- half-life [7]: 8.45 h
- CL (Mus musculus [8]): Stable
- CL (Canis familiaris [9]): 296.9 pmol/min/mg
- IC50 [4]: 2.3 µM

Structure (SMILES): FC(F)(F)c1cc(Cl)c(-n2cc3c(n2)CCC3(F)F)c(Cl)c1
- IC50 (GABA receptor subunit): > 0.1 µM
- selectivity ratio [1]: < 10
- LC50 (Musca domestica [10]): 88000 µM
- LC50 (Ctenocephalides felis [2]; [15]): 1000 µM
- Activity (Ctenocephalides felis [3]): 100%
- IC50 [4]: 1 µM

Structure (SMILES): CC1(O)c2cn(-c3c(Cl)cc(C(F)(F)F)cc3Cl)nc2C(F)C1F (stereo unspecified)
- selectivity ratio [1]: > 28
- Activity (Musca domestica [5]): 100%
- LC50 (Ctenocephalides felis [2]; [15]): 5000 µM
- Activity (Ctenocephalides felis [3]): 100%
- IC50 [4]: > 10 µM

Structure (SMILES): FC1CCc2cn(-c3c(Cl)cc(C(F)(F)F)cc3Cl)nc21 (stereo unspecified)
- IC50 (GABA receptor subunit): 0.29 µM
- selectivity ratio [1]: 10
- Activity (Musca domestica [5]): 85%
- LC50 (Ctenocephalides felis [2]; [15]): 11000 µM
- Activity (Ctenocephalides felis [3]): 95%
- IC50 [4]: 2.9 µM

Structure (SMILES): FC1Cc2nn(-c3c(Cl)cc(C(F)(F)F)cc3Cl)cc2C1(F)F (stereo unspecified)
- IC50 (GABA receptor subunit): < 0.1 µM
- selectivity ratio [1]: > 10
- Activity (Musca domestica [5]): 100%
- LC50 (Ctenocephalides felis [2]; [15]): 1000 µM
- Activity (Ctenocephalides felis [3]): 100%
- half-life [11]: 1.08 h
- T1/2 (Canis familiaris [12]): Stable
- CL (Mus musculus [8]): 109.2 pmol/min/mg
- CL (Canis familiaris [9]): Stable
- IC50 [4]: 1 µM

Structure (SMILES): FC1c2nn(-c3c(Cl)cc(C(F)(F)F)cc3Cl)cc2C(F)(F)C1F (stereo unspecified)
- LC50 (Musca domestica [10]): 400 µM
- LC50 (Ctenocephalides felis [2]; [15]): < 500 µM
- Activity (Ctenocephalides felis [3]): 100%
- IC50 [4]: 0.175 µM

Structure (SMILES): FC1Cc2cn(-c3c(Cl)cc(C(F)(F)F)cc3Cl)nc2C1F (stereo unspecified)
- IC50 (GABA receptor subunit): 0.2 µM
- selectivity ratio [1]: 5
- LC50 (Musca domestica [10]): 79000 µM
- Activity (Ctenocephalides felis [3]): 100%
- half-life [11]: 0.373 h
- T1/2 (Canis familiaris [12]): Stable
- CL (Mus musculus [8]): 255.1 pmol/min/mg
- CL (Canis familiaris [9]): Stable
- IC50 [4]: 1 µM

Structure (SMILES): O=C1CCc2nn(-c3c(Cl)cc(C(F)(F)F)cc3Cl)cc21
- IC50 (GABA receptor subunit): 0.47 µM
- selectivity ratio [1]: 42
- LC50 (Musca domestica [10]): 81000 µM
- Activity (Ctenocephalides felis [3]): 16.5%
- IC50 [4]: 20 µM

Structure (SMILES): FC1(F)Cc2cn(-c3c(Cl)cc(C(F)(F)F)cc3Cl)nc2C1
- IC50 (GABA receptor subunit): 0.2 µM
- selectivity ratio [1]: 1
- Activity (Musca domestica [5]): 87.9%
- LC50 (Ctenocephalides felis [2]; [15]): 2000 µM
- Activity (Ctenocephalides felis [3]): 100%
- IC50 [4]: 0.175 µM

Structure (SMILES): CC1CCc2nn(-c3c(Cl)cc(C(F)(F)F)cc3Cl)cc21 (stereo unspecified)
- IC50 (GABA receptor subunit): 0.03 µM
- selectivity ratio [1]: 126
- Activity (Musca domestica [10]): 10%
- LC50 (Ctenocephalides felis [2]; read-out: LC50): 10000 µM
- LC50 (Ctenocephalides felis [13]): 3000 µM
- Activity (Ctenocephalides felis [3]): 100%
- IC50 [4]: 3.8 µM

Structure (SMILES): O=C1c2cn(-c3c(Cl)cc(C(F)(F)F)cc3Cl)nc2CC1F (stereo unspecified)
- IC50 (GABA receptor subunit): 0.32 µM
- selectivity ratio [1]: 10
- Activity (Musca domestica [5]): 57.5%
- Activity (Ctenocephalides felis [3]): 95.4%
- Activity (Ctenocephalides felis [14]): 10.8%
- IC50 [4]: 3.2 µM

Structure (SMILES): FC1CCc2nn(-c3c(Cl)cc(C(F)(F)F)cc3Cl)cc21 (stereo unspecified)
- IC50 (GABA receptor subunit): 1.7 µM
- selectivity ratio [1]: > 5
- Activity (Musca domestica [5]): 7%
- Activity (Ctenocephalides felis [14]): 36%
- IC50 [4]: > 10 µM

Structure (SMILES): FC(F)(F)c1cc(Cl)c(-n2cc3c(n2)C(F)(F)CC3)c(Cl)c1
- LC50 (Ctenocephalides felis [2]; [15]): 15000 µM
- Activity (Ctenocephalides felis [3]): 100%
- IC50 [4]: 2.8 µM

Structure (SMILES): O=C1CC(F)(F)c2nn(-c3c(Cl)cc(C(F)(F)F)cc3Cl)cc21
- Activity (Musca domestica [5]): 6%
- Activity (Ctenocephalides felis [3]): 40%
- Activity (Ctenocephalides felis [14]): 1%

Structure (SMILES): COC1(C)c2cn(-c3c(Cl)cc(C(F)(F)F)cc3Cl)nc2CC1F (stereo unspecified)
- IC50 (GABA receptor subunit): 0.1 µM
- selectivity ratio [1]: 120
- LC50 (Ctenocephalides felis [2]; [15]): 1800 µM
- Activity (Ctenocephalides felis [3]): 100%
- half-life [11]: 2.42 h
- T1/2 (Canis familiaris [12]): Stable
- CL (Mus musculus [8]): 34.1 pmol/min/mg
- CL (Canis familiaris [9]): Stable
- IC50 [4]: 12 µM

Structure (SMILES): FC(F)(F)c1cc(Cl)c(-n2cc3c(n2)CCC3)c(Cl)c1
- selectivity ratio [1]: 19
- Activity (Musca domestica [10]): 30%
- LC50 (Ctenocephalides felis [2]; read-out: LC50): 8000 µM
- LC50 (Ctenocephalides felis [13]): 7000 µM
- Activity (Ctenocephalides felis [3]): 100%
- IC50 [4]: 1.6 µM

Structure (SMILES): COC1CC(F)(F)c2nn(-c3c(Cl)cc(C(F)(F)F)cc3Cl)cc21 (stereo unspecified)
- Activity (Musca domestica [5]): 22%
- Activity (Ctenocephalides felis [3]): 100%
- Activity (Ctenocephalides felis [14]): 3%
- IC50 [4]: 3.7 µM

Structure (SMILES): O=C1c2cn(-c3c(Cl)cc(C(F)(F)F)cc3Cl)nc2CC1(F)F
- Activity (Musca domestica [5]): 6%
- Activity (Ctenocephalides felis [3]): 40%
- Activity (Ctenocephalides felis [14]): 1%

Structure (SMILES): CC1(F)CC(F)(F)c2nn(-c3c(Cl)cc(C(F)(F)F)cc3Cl)cc21 (stereo unspecified)
- Activity (Musca domestica [5]): 16.7%
- Activity (Ctenocephalides felis [3]): 100%
- Activity (Ctenocephalides felis [14]): 3%
- IC50 [4]: > 10 µM

Structure (SMILES): FC(F)(F)c1cc(Cl)c(-n2cc3c(n2)C(F)(F)CC3(F)F)c(Cl)c1
- IC50 (GABA receptor subunit): 0.074 µM
- selectivity ratio [1]: 4
- Activity (Musca domestica [5]): 93.9%
- Activity (Ctenocephalides felis [3]): 100%
- Activity (Ctenocephalides felis [14]): 60.7%
- IC50 [4]: 0.3 µM
